Screening results deposited in PubChem BioAssay by several laboratories.
S1P3 antagonist – antagonists of human S1P3 receptor | Q99500 | CHO S1P3 NFAT-BLA reporter, FRET fluorescence, antagonist mode | inhibition, % at 4.98 µM | actives 0.27% (n = 170,000);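 active means inhibition above the plate cutoff, the mean inhibition of test wells on that plate plus 3 SD, cut at about 28% in these data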;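 further: cells challenged with S1P at its EC80 of 0.8 µM; blue over green emission ratio from cleaved BLA substrate after 4 h stimulation; 0% = S1P-stimulated wells and 100% = unstimulated DMSO-only wells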
Target sequence (Q99500 whole entry, looked up): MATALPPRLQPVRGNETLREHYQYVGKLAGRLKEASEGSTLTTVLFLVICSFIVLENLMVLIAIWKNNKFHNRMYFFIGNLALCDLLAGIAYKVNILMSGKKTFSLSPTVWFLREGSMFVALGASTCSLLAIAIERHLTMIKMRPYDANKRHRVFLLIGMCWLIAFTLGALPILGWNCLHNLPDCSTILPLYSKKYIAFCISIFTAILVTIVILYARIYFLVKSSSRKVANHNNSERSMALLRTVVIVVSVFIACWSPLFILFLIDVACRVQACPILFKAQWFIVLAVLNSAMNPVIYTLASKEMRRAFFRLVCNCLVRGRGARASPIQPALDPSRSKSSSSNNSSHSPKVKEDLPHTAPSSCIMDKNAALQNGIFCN
HMGR II inh – E. faecalis class II HMG-CoA reductase inhibition; purified E. faecalis HMGR, NADPH absorbance 340 nm kinetic; inhibition, % at 10 µM; actives 0.41% (n = 190,000); AID 1066;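 active means inhibition above a set limit, the median over all tested compounds plus 3 SD, cut at about 9.5% in these data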;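 further: enzyme runs in reverse so mevalonate oxidation gives rising NADPH absorbance; 0% = complete reaction with DMSO and 100% = background rate lacking mevalonate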
S1P4 antagonist – antagonists of human S1P4 receptor | inhibition, % at 4.98 µM | S1P4-expressing cells, antagonist mode, reporter read-out | O95977 | actives 0.26% (n = 220,000); in the data active means inhibition above about 29%;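 further: 0% = wells stimulated with agonist and 100% = vehicle wells without agonist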
Rad51 HR inh – blocks human Rad51 in homologous recombination; hRad51 DNA strand exchange, fluorescence dequenching; inhibition, % at 10 µM; Q06609; actives 0.085% (n = 200,000);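 active means inhibition above 40% at the single screening dose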;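 further: 0% = DMSO control wells and 100% = blanks with heterologous ssDNA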
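Material: Human Rad51 nucleoprotein filaments preassembled on unlabelled ssDNA | Also added: Labelled 47-mer dsDNA for strand exchange | Dosing: Single dose, 10 µM final compound | Schedule: 30-min compound preincubation and 15-min exchange, both room temperature | Technique: Fluorescence dequenching at 485/520 nm | Measure: Percent inhibition relative to plate controls and blanks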
Calb biofilm kill – mixture kills Candida albicans biofilm cells; C. albicans biofilm persisters + clotrimazole, fluorescence viability; primary screen in compound mixtures of four per well; AID 1242; inhibition, % at 7.6 µM; actives 0.02% (n = 120,000);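 active means inhibition above 30.3% in the primary screen of four-compound pools, then above 30% when the compound was retested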;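 further: compounds exposed to preformed 24 h biofilms for 48 h; 0% = untreated biofilm control and 100% = clotrimazole plus chlorhexidine kill blank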
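Assay system: C. albicans biofilms / Medium: RPMI/MOPS medium, pH 7.0 / Schedule: biofilm formation 24 h, compound exposure 48 h, 37 °C / Measured by: Alamar Blue fluorescence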
S1P4 ag – activates the human S1P4 receptor | AID 1509 | S1P4-expressing cell line, agonist reporter assay | O95977 | actives 0.35% (n = 220,000) | activation, % at 4.98 µM; in the data active means activation above about 11%;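 further: 0% = DMSO vehicle and 100% = reference agonist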
S1P4 antag conf – human S1P4 antagonism, confirmation. shares compounds with S1P4 antagonist. inhibition, % at 4.98 µM. S1P4-expressing cell line, antagonist mode, reporter read-out. actives 71% (n = 520); in the data active means inhibition above about 30%
S1P1 antagonist – counter-screen for S1P4 antagonists: antagonists of human S1P1 | shares compounds with S1P4 antagonist | cell-based S1P1 antagonist counterscreen, inhibition | inhibition, % at 4.98 µM | actives 37% (n = 520) | AID 1564; in the data active means inhibition above about 40%;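 further: receptor stimulated with S1P near its EC80; 0% = agonist stimulated wells and 100% = vehicle only wells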
* marks the source's active call; other numbers are inactive results; / = no result shown. Compounds with a hit are over-represented: about 1.2% of the library has one in this group of screens.

SMILES	S1P3 antagonist	HMGR II inh	S1P4 antagonist	Rad51 HR inh	Calb biofilm kill	S1P4 ag	S1P4 antag conf	S1P1 antagonist
COc1cc(CNCCc2ccc(S(N)(=O)=O)cc2)ccc1OCc1ccc(Cl)cc1	/	0	-5	/	/	2	/	/
CC1=NNC(=O)/C1=C\c1cn(-c2ccccc2)nc1-c1cccs1	-16	-4	3	14	16	2	/	/
COc1ccccc1Sc1nc(-c2ccccn2)ncc1OC	9	-2	-11	-11	16	2	/	/
Cn1cc([N+](=O)[O-])c(C(=O)Nc2cc(Oc3ccccc3)cc([N+](=O)[O-])c2)n1	-11	2	37*	3	10	0	111*	-3
Nc1ccc(N(CCO)CCO)cc1	-6	-2	-5	1	-1	3	/	/
COc1ccc(S(=O)(=O)Nc2ccccc2C(=O)N2CCCC2)cc1OC	-17	/	-14	4	10	-1	/	/
Cc1cccc(C)c1N(CC(=O)N1CCN(c2ccccc2F)CC1)S(C)(=O)=O	-9	-3	4	-1	13	0	/	/
COc1ccc(Cn2c(=O)sc3ccccc3c2=O)cc1	4	-17	12	-15	11	0	/	/
O=S(=O)(c1ccc(Cl)cc1)c1snnc1-c1ccccc1	/	1	36*	0	/	-2	72*	8
N#Cc1ccc(/C=C/C(=O)c2cccnc2)cc1	-5	-2	44*	6	0	1	53*	52*
CCOC(=O)c1sc(NC(=O)c2sccc2C)cc1C	/	-1	3	4	/	1	/	/
CS(=O)(=O)c1nc(-c2ccccc2)cc(C(F)(F)F)n1	/	-5	40*	/	/	0	116*	18
O=C(/C=C/c1ccc(Cl)cc1)c1cccnc1	/	-4	20	3	/	0	/	/
CS(=O)(=O)c1ncc(Cl)c(C(=O)Nc2ccc3ccccc3c2)n1	0	-4	41*	22	6	-3	119*	54*
O=C(NCCCN1CCCC1=O)c1nnc(Cc2c(F)cccc2Cl)o1	0	-1	3	3	/	1	/	/
Cc1cccc(CSc2cccc3cccnc23)c1	/	-2	39*	1	/	-2	96*	65*
COc1ccc(NC(=O)CSc2nnc(C3CCCCC3)n2N)cc1	-2	/	5	/	26	0	/	/
OCCN1CCN(C(=S)c2ccc(Br)cc2)CC1	/	-2	-17	/	/	1	/	/
CCN(CC)S(=O)(=O)c1ccc(N=Nc2c(N)[nH]c(=O)[nH]c2=O)cc1	6	/	-5	1	16	1	/	/
CCC(CC)NC(=O)CO/N=C/c1ccccc1OC(F)F	-19	-1	39*	-15	-2	1	0	-6
CCCCn1c(N)c(N(Cc2ccccc2OC)C(=O)COc2ccccc2C#N)c(=O)[nH]c1=O	-13	/	-3	5	7	-2	/	/
CCn1c(N)nc2c1c(=O)n(C)c(=O)n2C	24	-3	-2	9	/	-2	/	/
CCOc1cc(/C=N/NC(=O)CN2CCCCC2)ccc1OCc1ccccc1	/	0	-9	-2	/	2	/	/
CN(C)/N=C/C=C1\CCC/C(=C\c2ccc(F)c(F)c2)C1=O	-3	-2	29*	/	-1	1	34*	42*
CC(C)(C)C(=O)/C(C#N)=C/c1cccs1	-8	/	13	/	16	0	/	/
SMILES	S1P3 antagonist	HMGR II inh	S1P4 antagonist	Rad51 HR inh	Calb biofilm kill	S1P4 ag	S1P4 antag conf	S1P1 antagonist
COC(=O)CCC(=O)Nc1cccc2ccccc12	/	-6	-6	-4	/	0	/	/
CC1=NNC(=O)/C1=C\c1cn(-c2ccccc2)nc1-c1ccc(F)cc1	-2	-8	30*	/	9	-1	110*	18
Cc1cc(C)c(S(=O)(=O)N2CCCC(C(=O)NCCC3=CCCCC3)C2)c(C)c1 (stereo not drawn)	/	-5	-22	/	/	1	/	/
CN(C)CC(CCC(CN(C)C)C(=O)c1ccccc1)C(=O)c1ccccc1 (stereo not drawn)	8	/	41*	-2	18	0	110*	39
Cc1ccc(S(=O)(=O)Nc2cccc3cccnc23)cc1	/	-6	42*	-2	/	4	110*	98*
O=c1ccsn1Cc1ccccc1	-22	-3	33*	4	/	0	36*	16
CCOc1cc(NC(=O)c2cccs2)c(OCC)cc1NC(=O)CCC(=O)NCc1ccccn1	-2	/	1	9	10	3	/	/
N/C(CCS(=O)(=O)c1ccc(Cl)cc1)=N\OC(=O)c1ccccc1C(F)(F)F	-9	/	7	10	13	0	/	/
CCOc1ccc(C(=O)C(CCC(CN(C)C)C(=O)c2ccc(OCC)cc2)CN(C)C)cc1 (stereo not drawn)	13	3	43*	-4	17	-3	110*	52*
CCOC(=O)/C(=C\c1ccc(OC(F)F)cc1)C1=Nn2c(nnc2-c2ccc(Cl)cc2)SC1	1	-7	31*	4	10	0	119*	87*
Cc1cc(C)c([N+](=O)[O-])cc1NCC(=O)N1CCN(c2ccccc2)CC1	7	-4	38*	10	10	-1	-5	-9
CC(C)C(=O)NC(NCC1CCCO1)C(Cl)(Cl)Cl (stereo not drawn)	/	-1	-2	3	/	0	/	/
O=C1Nc2ccccc2/C1=C/C(=O)c1cccs1	/	-2	38*	9	/	0	64*	47*
CCCc1cnc(NCCNCC(O)COc2ccc(Cl)c(Cl)c2)nc1 (stereo not drawn)	9	/	31*	-3	4	-1	25	64*
CCCC(=O)OCCNc1cc(Sc2nc3ccccc3[nH]2)c2nonc2c1[N+](=O)[O-]	-7	1	52*	1	9	1	106*	-7
Cc1cccc(C)c1NC(=O)COC(=O)c1nonc1N	4	1	29*	4	/	1	-7	10
COC(=O)N/N=C\C=C\c1ccc2c(c1)OCO2	/	0	55*	0	/	-1	-19	-14
O=C(O)c1ccccc1-c1ccccc1C(=O)Nc1cccc(-c2nc3ccccc3o2)c1	-13	-2	-8	0	22	2	/	/
CCCC(=O)N(C1CC(C)C(C#N)(C#N)C1(C#N)C#N)N(C)C (stereo not drawn)	22	/	43*	-8	20	2	107*	36
